Laboratory results reported in ChEMBL document CHEMBL4229525, “Anti-angiogenic and anticancer effects of baicalein derivatives based on transgenic zebrafish model” (Bioorg Med Chem, 2018).

How the values were obtained:
Danio rerio [1] = organism: Danio rerio; experiment: Antiangiogenic activity in 24 to 72 hrs post fertilized zebra fish embryo harboring fli1:EGFP after 48 hrs by fluorescence microscopic analysis; type: functional
Outline: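 Tg(fli1:EGFP) zebrafish: 20 dechorionated 24 hpf embryos per group in 1 mL embryo water with compound (1, 5, 10, 25, 50, 75, 100, 150, 200 μM), 28.5 °C for 48 h. Embryos anaesthetised in 0.016% tricaine; ISVs imaged by fluorescence microscopy at 72 hpf and scored for vessel defects and overall morphology. SU5416 positive control.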

Danio rerio [2] = organism: Danio rerio; experiment: Toxicity in 24 to 72 hrs post fertilized zebra fish embryo harboring fli1:EGFP; type: organism-based; conditions: zebrafish, in vivo
Outline: (§1)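 Dechorionated Tg(fli1:EGFP) embryos at 24 hpf, 20 per group, were kept in 1 mL embryo water with compound at 28.5 °C for a further 48 h. Compound was tested at 1, 5, 10, 25, 50, 75, 100, 150 and 200 μM. At 72 hpf, embryos anaesthetised with 0.016% tricaine had their ISVs imaged by fluorescence microscopy, with SU5416 as positive control. Definitions used: LOEC is anti-angiogenic effect in most larvae; LOTC is lowest toxic concentration; LC100 is total embryo lethality. TI = LOTC/LOEC; AI = LC100/LOEC.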

[3] = Antiangiogenic index, ratio of LC100 for 24 to 72 hrs post fertilized zebra fish embryo harboring fli1:EGFP to MEC for antiangiogenic activity in 24 to 72 hrs post fertilized zebra fish embryo harboring fli1:EGFP; type: toxicity, organism-based, Danio rerio; conditions: fli1:EGFP transgenic, zebrafish, in vivo; outline: as §1
[4] = Toxicity index, ratio of MTC for 24 to 72 hrs post fertilized zebra fish embryo harboring fli1:EGFP to MEC for antiangiogenic activity in 24 to 72 hrs post fertilized zebra fish embryo harboring fli1:EGFP; type: organism-based, Danio rerio; conditions: fli1:EGFP transgenic, zebrafish, in vivo; outline: as §1
A549 [5] = experiment: Induction of apoptosis in human A549 cells assessed as live cells at 2.5 uM after 48 hrs by Annexin-V-FITC/propidium iodide staining based flow cytometry (reference value: 75.2%); type: functional
Outline: (§2)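 A549 cells were plated at 2 × 10⁵ per well and held at 37 °C, 5% CO₂ for 24 h before compound was added. After treatment, cells were stained with annexin V-FITC plus propidium iodide for 30 min at 25 °C. Quadrants were read by flow cytometry: Q3 early apoptotic, Q2 late apoptotic.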

A549 [6] = experiment: Induction of apoptosis in human A549 cells assessed as necrotic cells at 2.5 uM after 48 hrs by Annexin-V-FITC/propidium iodide staining based flow cytometry (reference value: 5.45%); type: functional; outline: as §2
A549 [7] = experiment: Induction of apoptosis in human A549 cells assessed as early apoptotic cells at 2.5 uM after 48 hrs by Annexin-V-FITC/propidium iodide staining based flow cytometry (reference value: 15.2%); type: functional; outline: as §2
A549 [8] = experiment: Induction of apoptosis in human A549 cells assessed as late apoptotic cells at 2.5 uM after 48 hrs by Annexin-V-FITC/propidium iodide staining based flow cytometry (reference value: 4.05%); type: functional; outline: as §2

SMILES	MEC (Danio rerio [1])	LC100 (Danio rerio [2])	MTC (Danio rerio [2])	selectivity ratio [3]	selectivity ratio [4]	Activity (A549 [5])	Activity (A549 [6])	Activity (A549 [7])	Activity (A549 [8])
O=C(COc1c(OCc2ccccc2)cc2oc(-c3ccccc3)cc(=O)c2c1O)N1CCCC1	100 µM	> 200 µM	100 µM	> 2	1				
O=C(COc1c(O)cc2oc(-c3ccccc3)cc(=O)c2c1O)N(CCO)CCO	>200 µM	> 200 µM	> 200 µM						
O=C(COc1c(O)cc2oc(-c3ccccc3)cc(=O)c2c1O)N1CCNCC1	10 µM	50 µM	15 µM	5	1.5				
CCN1CCN(C(=O)COc2c(OCc3ccccc3)cc3oc(-c4ccccc4)cc(=O)c3c2O)CC1		Nd(Insoluble)	Nd(Insoluble)						
O=C(COc1c(O)cc2oc(-c3ccccc3)cc(=O)c2c1O)N1CCN(CCO)CC1	100 µM	> 200 µM	100 µM	> 2	1				
O=C(COc1c(OCc2ccccc2)cc2oc(-c3ccccc3)cc(=O)c2c1O)NCCO	100 µM	200 µM	100 µM	2	1				
O=c1cc(-c2ccccc2)oc2cc(O)c(OCCCCCNCCO)c(O)c12	25 µM	100 µM	50 µM	4	2				
O=C(O)CCC(=O)OCCOc1c(O)cc2oc(-c3ccccc3)cc(=O)c2c1O	50 µM	75 µM	> 75 µM	1.5	> 1.5				
O=C(COc1c(O)cc2oc(-c3ccccc3)cc(=O)c2c1O)N1CCC(O)CC1	50 µM	100 µM	50 µM	2	1				
O=C(O)COc1c(O)cc2oc(-c3ccccc3)cc(=O)c2c1O	>50 µM	50 µM	> 50 µM						
O=C(COc1c(OCc2ccccc2)cc2oc(-c3ccccc3)cc(=O)c2c1O)N1CCN(c2ncccn2)CC1	75 µM	100 µM	75 µM	1.3	1				
O=C(COc1c(OCc2ccccc2)cc2oc(-c3ccccc3)cc(=O)c2c1O)N1CCC(O)CC1	25 µM	100 µM	25 µM	4	1				
CN1CCN(C(=O)COc2c(O)cc3oc(-c4ccccc4)cc(=O)c3c2O)CC1	10 µM	50 µM	15 µM	5	1.5				
O=c1cc(-c2ccccc2)oc2cc(O)c(O)c(O)c12 [BAICALEIN]	0.5 µM	1 µM	0.5 µM	2	1				
O=c1cc(-c2ccccc2)oc2cc(O)c(OCCCCCO)c(O)c12	1 µM	5 µM	1 µM	5	1				
O=C(COc1c(O)cc2oc(-c3ccccc3)cc(=O)c2c1O)NCCO	200 µM	200 µM	200 µM	1	1				

SMILES	MEC (Danio rerio [1])	LC100 (Danio rerio [2])	MTC (Danio rerio [2])	selectivity ratio [3]	selectivity ratio [4]	Activity (A549 [5])	Activity (A549 [6])	Activity (A549 [7])	Activity (A549 [8])
O=c1cc(-c2ccccc2)oc2cc(O)c(OCCCO)c(O)c12	2.5 µM	15 µM	2.5 µM	6	1				
CCN(CC)C(=O)COc1c(O)cc2oc(-c3ccccc3)cc(=O)c2c1O	200 µM	200 µM	200 µM	1	1				
O=C(COc1c(OCc2ccccc2)cc2oc(-c3ccccc3)cc(=O)c2c1O)N1CCN(CCO)CC1	200 µM	200 µM	200 µM	1	1				
CN1CCN(C(=O)COc2c(OCc3ccccc3)cc3oc(-c4ccccc4)cc(=O)c3c2O)CC1	10 µM	50 µM	10 µM	5	1				
O=c1cc(-c2ccccc2)oc2cc(O)c(OCCO)c(O)c12	5 µM	50 µM	10 µM	10	2				
O=C(O)c1cc(O)c(O)c(O)c1 [GALLIC ACID]						39.5%	6.7%	32.6%	20.2%
Cc1cc(C)c(/C=C2\C(=O)Nc3ccccc32)[nH]1 [SEMAXANIB]	1 µM	5 µM	1.5 µM	5	1.5				
O=c1cc(-c2ccccc2)oc2cc(O)c(OCC(O)CO)c(O)c12 (configuration not stated)	50 µM	100 µM	50 µM	2	1				
O=C(COc1c(OCc2ccccc2)cc2oc(-c3ccccc3)cc(=O)c2c1O)N1CCOCC1	50 µM	100 µM	50 µM	2	1				
O=c1cc(-c2ccccc2)oc2cc(OCCCO)c(O)c(O)c12	100 µM	> 200 µM	100 µM	> 2	1				
O=C(COc1c(OCc2ccccc2)cc2oc(-c3ccccc3)cc(=O)c2c1O)N(CCO)CCO	100 µM	200 µM	100 µM	2	1				
CC(C)=CCOc1cc2oc(-c3ccccc3)cc(=O)c2c(O)c1O	50 µM	100 µM	50 µM	2	1				
COc1c(OCCCN(C)CCO)c(O)cc2oc(-c3ccccc3)cc(=O)c12	100 µM	> 200 µM	100 µM	> 2	1				
O=c1cc(-c2ccccc2)oc2cc(O)c(OCCCCO)c(O)c12	5 µM	30 µM	10 µM	6	2				
O=c1cc(-c2ccccc2)oc2cc(O)c(OCCCCCCO)c(O)c12	2.5 µM	10 µM	2.5 µM	4	1				
CN(C)CCNC(=O)COc1c(O)cc2oc(-c3ccccc3)cc(=O)c2c1O	100 µM	> 200 µM	100 µM	> 2	1				
